Data on 33 compounds can be found in ChEMBL document CHEMBL1124975 (J Med Chem, 1990).

The term pKi denotes −log10 of the Ki, conventionally taken in molar units. Read a high pKi as a low Ki. A word on the inhibition: it is the relative decrease from the control value, in per cent. Read a low inhibition as a weak effect.

A short description of experiment [1]: (§1) Binding affinity towards 5-hydroxytryptamine 3 receptor by displacement of [3H]2 in Neuroblastoma-Glioma NG-108-15 cells. Background: Displacement assays read how much labelled ligand stays bound in the presence of the test substance.
Experiment [2] has as its target T1, Serotonin 3 (5-HT3) receptor (Rattus norvegicus) (UniProt P35563+Q9JJ16). In words: Serotonin receptor antagonist activity was measured as ability to block the serotonin-induced Bezold-Jarisch reflex in rats after iv administration of 2 ug/Kg. Type of experiment: functional, organism-based. A digest of the protocol: (§2)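 Anaesthetic and strain not given; rats dosed iv with test compound via a right femoral vein cannula. Serotonin 100 μg kg-1 iv was given through the same route 1 min after drug. Inhibition of the serotonin-induced bradycardia (Bezold-Jarisch reflex) was scored.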

For experiment [3], the target named is T1, Serotonin 3 (5-HT3) receptor (Rattus norvegicus). In words: Serotonin receptor antagonist activity was measured as ability to block the serotonin-induced Bezold-Jarisch reflex in rats after iv administration of 100 ug/Kg. It is filed as functional, organism-based. In outline: as §2
In experiment [4] the target is 5-hydroxytryptamine receptor 3A. The experiment is described as §1.
The target in experiment [5] is T1, Serotonin 3 (5-HT3) receptor (Rattus norvegicus). The experiment is described as follows: Serotonin receptor antagonist activity was measured as ability to block the serotonin-induced Bezold-Jarisch reflex in rats after iv administration of 5 ug/Kg. It is filed as functional, organism-based. In outline: as §2
For experiment [6] the target is unchanged. In words: Serotonin receptor antagonist activity was measured as ability to block the serotonin-induced Bezold-Jarisch reflex in rats after iv administration of 20 ug/Kg. Type of experiment: functional, organism-based. In outline: as §2
In experiment [7] the target is Beta-2 adrenergic receptor (Canis lupus familiaris, UniProt P54833). In words: Binding affinity for Beta adrenergic receptor was determined by using [3H]dihydroalprenolol as radioligand.
The target of experiment [8] is 5-hydroxytryptamine receptor 1B (Rattus norvegicus) (UniProt P28564). The experiment is described as follows: Binding affinity for 5-hydroxytryptamine 1B receptor was determined by using [3H]5-HT as radioligand.
Another experiment addresses Mu-type opioid receptor (Homo sapiens, UniProt P35372). In words: Binding affinity for Opioid receptor mu 1 was determined by using [3H]naloxone as radioligand.
The target of experiment [9] is Muscarinic acetylcholine receptor M3 (Rattus norvegicus, UniProt P08483). The experiment is described as follows: Binding affinity for Muscarinic acetylcholine receptor was determined by using [3H]QNB as radioligand.
In experiment [10] the target is GABA-A receptor; anion channel. The experiment is described as follows: Displacement of [3H]flunitrazepam from GABA-A Benzodiazepine receptor. It is filed as protein-complex assay.
For experiment [11], the target named is 5-hydroxytryptamine receptor 2A (Bos taurus, UniProt Q75Z89). The experiment is described as follows: Binding affinity for 5-hydroxytryptamine 2 receptor was determined by using [3H]ketanserin as radioligand.
A further experiment has as its target D(2) dopamine receptor (Homo sapiens, UniProt P14416). In words: Binding affinity for Dopamine receptor D2 was determined by using [3H]spiperone as radioligand.
For a further experiment, the target named is D(1A) dopamine receptor (Mus musculus, UniProt Q61616). In words: Binding affinity for Dopamine receptor D1 was determined by using [3H]SCH-23390 as radioligand.
Experiment [12] deals with T2, 5-hydroxytryptamine receptor 2C (Rattus norvegicus, UniProt P08909).
T2 sequence (P08909 whole entry): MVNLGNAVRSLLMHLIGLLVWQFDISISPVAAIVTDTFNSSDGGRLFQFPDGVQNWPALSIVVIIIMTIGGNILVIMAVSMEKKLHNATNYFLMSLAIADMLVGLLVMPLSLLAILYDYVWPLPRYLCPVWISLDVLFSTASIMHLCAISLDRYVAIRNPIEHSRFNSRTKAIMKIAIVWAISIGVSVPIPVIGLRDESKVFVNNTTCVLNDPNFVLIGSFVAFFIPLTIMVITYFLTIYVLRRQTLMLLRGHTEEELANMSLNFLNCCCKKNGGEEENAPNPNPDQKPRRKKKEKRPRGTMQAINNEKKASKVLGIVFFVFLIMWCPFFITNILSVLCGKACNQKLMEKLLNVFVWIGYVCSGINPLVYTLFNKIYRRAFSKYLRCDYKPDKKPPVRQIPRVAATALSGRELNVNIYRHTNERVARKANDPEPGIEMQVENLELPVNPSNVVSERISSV
The experiment is described as follows: Binding affinity for 5-hydroxytryptamine 1C receptor was determined by using [3H]- mesulergine as radioligand.

For experiment [13], the target named is Sigma non-opioid intracellular receptor 1 (Homo sapiens, UniProt Q99720). In words: Binding affinity for Sigma opioid receptor was determined by using [3H](+)-3-(3-hydroxyphenyl)N-1-propyl-piperdine((+)-3-PPP) as radioligand.
The target of experiment [14] is T3, 5-hydroxytryptamine receptor 1A (Mus musculus, UniProt Q64264).
T3 sequence (Q64264 whole entry): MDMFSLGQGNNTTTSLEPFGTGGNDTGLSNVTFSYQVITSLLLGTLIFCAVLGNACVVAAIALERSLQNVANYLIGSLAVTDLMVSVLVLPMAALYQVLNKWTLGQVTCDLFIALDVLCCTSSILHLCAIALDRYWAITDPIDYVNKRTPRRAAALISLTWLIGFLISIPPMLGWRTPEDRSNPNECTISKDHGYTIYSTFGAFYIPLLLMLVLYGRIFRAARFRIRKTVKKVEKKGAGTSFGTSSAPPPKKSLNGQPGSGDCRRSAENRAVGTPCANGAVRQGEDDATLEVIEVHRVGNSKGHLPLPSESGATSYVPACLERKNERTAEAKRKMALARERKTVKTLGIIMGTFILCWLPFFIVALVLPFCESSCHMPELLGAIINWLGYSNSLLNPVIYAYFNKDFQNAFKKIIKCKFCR
In words: Binding affinity for 5-hydroxytryptamine 1A receptor was determined by using [3H]8-OH-DPAT as radioligand.

In experiment [15] the target is T1, Serotonin 3 (5-HT3) receptor (Rattus norvegicus). In words: Serotonin receptor antagonist activity was measured as ability to block the serotonin-induced Bezold-Jarisch reflex in rats after iv administration of 10 ug/Kg. It is filed as functional, organism-based. The following applies: in the assay text read “2 ug/Kg” for “10 ug/Kg”. In outline: as §2

pKi: −log10 of the molar value.

Chain of D(2) dopamine receptor (P14416 whole entry): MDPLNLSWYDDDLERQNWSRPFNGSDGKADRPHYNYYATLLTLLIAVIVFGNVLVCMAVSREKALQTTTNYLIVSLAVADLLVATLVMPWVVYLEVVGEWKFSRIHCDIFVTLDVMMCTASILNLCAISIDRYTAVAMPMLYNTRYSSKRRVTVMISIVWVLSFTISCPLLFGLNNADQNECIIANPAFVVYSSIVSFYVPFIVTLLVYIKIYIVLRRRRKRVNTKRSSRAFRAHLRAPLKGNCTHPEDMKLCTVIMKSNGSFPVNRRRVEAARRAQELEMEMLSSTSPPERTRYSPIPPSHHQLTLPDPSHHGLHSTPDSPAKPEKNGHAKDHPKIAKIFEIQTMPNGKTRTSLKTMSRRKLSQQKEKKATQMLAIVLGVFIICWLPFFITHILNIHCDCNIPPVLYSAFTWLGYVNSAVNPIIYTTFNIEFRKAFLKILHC
Chain of Muscarinic acetylcholine receptor M3 (P08483 whole entry): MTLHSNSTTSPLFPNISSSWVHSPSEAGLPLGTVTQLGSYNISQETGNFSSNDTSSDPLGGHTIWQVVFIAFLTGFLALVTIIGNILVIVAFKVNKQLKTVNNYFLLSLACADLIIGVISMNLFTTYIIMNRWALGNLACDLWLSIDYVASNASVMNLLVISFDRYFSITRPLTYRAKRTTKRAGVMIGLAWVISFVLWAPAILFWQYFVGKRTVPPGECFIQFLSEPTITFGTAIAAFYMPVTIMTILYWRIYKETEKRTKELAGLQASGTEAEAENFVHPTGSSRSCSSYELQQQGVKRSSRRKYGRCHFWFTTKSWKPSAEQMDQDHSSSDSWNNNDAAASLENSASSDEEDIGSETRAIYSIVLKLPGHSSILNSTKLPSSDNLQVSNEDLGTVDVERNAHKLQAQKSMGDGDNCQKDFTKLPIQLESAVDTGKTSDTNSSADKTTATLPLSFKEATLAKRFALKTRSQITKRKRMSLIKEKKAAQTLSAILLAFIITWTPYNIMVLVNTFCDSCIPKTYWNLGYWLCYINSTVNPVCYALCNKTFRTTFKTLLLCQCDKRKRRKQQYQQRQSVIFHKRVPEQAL
Chain of Beta-2 adrenergic receptor (P54833 whole entry): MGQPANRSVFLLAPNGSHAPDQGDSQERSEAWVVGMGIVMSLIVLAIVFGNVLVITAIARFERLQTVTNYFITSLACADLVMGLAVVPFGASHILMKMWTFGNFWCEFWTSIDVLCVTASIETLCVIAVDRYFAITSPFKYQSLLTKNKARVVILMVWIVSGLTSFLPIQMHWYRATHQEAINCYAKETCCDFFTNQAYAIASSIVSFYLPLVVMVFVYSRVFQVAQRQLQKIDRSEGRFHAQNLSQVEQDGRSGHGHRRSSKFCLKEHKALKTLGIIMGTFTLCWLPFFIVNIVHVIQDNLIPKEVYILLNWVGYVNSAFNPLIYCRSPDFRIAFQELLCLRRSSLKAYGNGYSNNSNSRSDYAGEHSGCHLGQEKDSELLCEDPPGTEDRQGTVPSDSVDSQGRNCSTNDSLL
Chain of Mu-type opioid receptor (P35372 whole entry): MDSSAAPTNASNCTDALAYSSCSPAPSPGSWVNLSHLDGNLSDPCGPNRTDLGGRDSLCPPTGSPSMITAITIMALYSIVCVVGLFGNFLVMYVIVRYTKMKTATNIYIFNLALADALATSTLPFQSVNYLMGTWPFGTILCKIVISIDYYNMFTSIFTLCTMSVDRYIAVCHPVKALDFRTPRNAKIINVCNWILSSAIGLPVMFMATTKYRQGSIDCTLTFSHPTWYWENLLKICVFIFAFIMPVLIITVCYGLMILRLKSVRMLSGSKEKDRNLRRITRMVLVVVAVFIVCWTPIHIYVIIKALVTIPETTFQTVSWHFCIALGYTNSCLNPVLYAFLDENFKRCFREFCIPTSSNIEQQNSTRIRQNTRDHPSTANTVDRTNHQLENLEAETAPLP
Chain of 5-hydroxytryptamine receptor 1B (Rattus norvegicus) (P28564 whole entry, looked up): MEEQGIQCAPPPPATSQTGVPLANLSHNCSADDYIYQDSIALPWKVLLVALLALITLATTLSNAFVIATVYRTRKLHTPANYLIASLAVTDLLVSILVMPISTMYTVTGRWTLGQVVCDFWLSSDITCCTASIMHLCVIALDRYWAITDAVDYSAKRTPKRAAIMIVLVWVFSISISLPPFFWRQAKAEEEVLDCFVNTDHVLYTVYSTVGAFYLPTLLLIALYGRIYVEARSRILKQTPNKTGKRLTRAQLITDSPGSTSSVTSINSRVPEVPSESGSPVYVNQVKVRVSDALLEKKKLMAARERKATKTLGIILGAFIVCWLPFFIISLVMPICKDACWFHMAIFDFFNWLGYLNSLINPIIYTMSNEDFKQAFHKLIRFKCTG
Chain of 5-hydroxytryptamine receptor 2A (Q75Z89 whole entry): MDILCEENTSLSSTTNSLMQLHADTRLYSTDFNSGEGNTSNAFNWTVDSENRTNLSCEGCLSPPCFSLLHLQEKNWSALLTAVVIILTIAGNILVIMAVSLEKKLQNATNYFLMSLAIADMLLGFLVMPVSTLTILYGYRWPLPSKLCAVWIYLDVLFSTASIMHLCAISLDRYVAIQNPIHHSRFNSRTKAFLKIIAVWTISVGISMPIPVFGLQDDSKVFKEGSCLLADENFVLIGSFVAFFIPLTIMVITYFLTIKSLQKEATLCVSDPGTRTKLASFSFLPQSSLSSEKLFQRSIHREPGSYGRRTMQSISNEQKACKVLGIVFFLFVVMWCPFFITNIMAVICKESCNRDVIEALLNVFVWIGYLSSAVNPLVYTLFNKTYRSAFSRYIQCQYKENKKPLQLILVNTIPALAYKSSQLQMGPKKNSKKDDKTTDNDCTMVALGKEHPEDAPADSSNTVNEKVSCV
Chain of D(1A) dopamine receptor (Q61616 whole entry): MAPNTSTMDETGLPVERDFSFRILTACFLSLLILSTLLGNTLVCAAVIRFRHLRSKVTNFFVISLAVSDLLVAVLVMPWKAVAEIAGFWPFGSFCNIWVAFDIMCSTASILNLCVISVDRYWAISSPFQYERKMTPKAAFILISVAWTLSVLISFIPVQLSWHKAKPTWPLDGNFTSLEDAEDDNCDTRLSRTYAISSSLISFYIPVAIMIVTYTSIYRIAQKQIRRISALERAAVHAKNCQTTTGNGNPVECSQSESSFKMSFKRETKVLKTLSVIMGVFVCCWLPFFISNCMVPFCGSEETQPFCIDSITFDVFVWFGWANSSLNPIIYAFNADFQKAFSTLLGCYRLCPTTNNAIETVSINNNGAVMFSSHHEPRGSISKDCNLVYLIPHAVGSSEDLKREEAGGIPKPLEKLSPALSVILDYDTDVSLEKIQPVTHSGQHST
Chain of Sigma non-opioid intracellular receptor 1 (Q99720 whole entry): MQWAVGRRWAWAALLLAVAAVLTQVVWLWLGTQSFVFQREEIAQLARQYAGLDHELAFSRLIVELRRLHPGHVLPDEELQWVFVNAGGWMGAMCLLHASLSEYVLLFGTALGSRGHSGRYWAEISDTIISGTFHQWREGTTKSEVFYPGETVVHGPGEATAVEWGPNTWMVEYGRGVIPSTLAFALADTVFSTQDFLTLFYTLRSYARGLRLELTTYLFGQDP

In experiment [1], `N=C(N)NCCCCOC(=O)c1c[nH]c2ccccc12` showed a pKi of 7.54.

`COc1ccc(-c2csc(Cc3[nH]cnc3C)n2)cc1` gave a pKi in experiment [1] of 6.41.

For the compound `Cc1[nH]cnc1Cc1nc(-c2ccc(Cl)cc2)cs1`, the pKi in experiment [1] is 7.47. On the same count and under the same terms, the result for `COc1cccc(OC)c1-c1csc(Cc2[nH]cnc2C)n1` reads 6.37; that for `Cc1[nH]cnc1Cc1nc(-c2cccc(F)c2)cs1`, 8.43.

As to `COc1ccccc1-c1csc(Cc2[nH]cnc2C)n1`, the inhibition was 57.9% in experiment [2], 100% in [3] and 88.5% in experiment [5]. In experiment [4], the pKi is 9.38.

Turning to `COc1ccccc1-c1csc(Cc2c[nH]cn2)n1`, the pKi in [1] was 9.54.

Take `Cc1[nH]cnc1Cc1nc(-c2ccc(F)cc2)cs1`: the pKi in experiment [1] is 8.31. As to `CCOc1ccccc1-c1csc(Cc2[nH]cnc2C)n1`, in experiment [1], the pKi is 9.02. On to `COc1cccc(-c2csc(Cc3[nH]cnc3C)n2)c1`, for which the pKi in experiment [1] was 8.70. The compound `N=C(N)NCc1nc(-c2c[nH]c3ccccc23)cs1` showed a pKi in experiment [1] of 8.48. The compound `Cc1nccn1CC1CCc2c(c3ccccc3n2C)C1=O` (stereo unspecified) came in with an inhibition in [6] of 89.7%. Regarding `Cc1[nH]cnc1Cc1nc(-c2ccccc2)cs1`, the inhibition in experiment [2] was determined as 10.7%; in experiment [3] it was 100%. With `Cc1[nH]cnc1Cc1nc(-c2cccc(Br)c2)cs1`, the pKi in [1] is 8.70.

As to `Cc1[nH]cnc1Cc1nc(-c2c[nH]c3ccccc23)cs1`, in [3], the inhibition came out at 45.2%. In experiment [1], `Cc1[nH]cnc1Cc1nc(-c2ccccc2O)cs1` had a pKi of 8.82. Turning to `c1ccc(-c2csc(Cc3c[nH]cn3)n2)cc1`, the pKi in experiment [1] was 9.00. For the compound `Cc1[nH]cnc1Cc1nc(-c2cccc(Cl)c2)cs1`, in experiment [1], the pKi is 9.06.

In turn, `Cc1ccc(-c2csc(Cc3[nH]cnc3C)n2)cc1` had a pKi in experiment [1] of 6.96. Still for that read-out and setting: the result for `N=C(N)NCCOC(=O)c1c[nH]c2ccccc12` reads 8.15. In [4], `Cc1nc[nH]c1Cc1nc(-c2c[nH]c3ccccc23)cs1` showed a pKi of 7.92. In experiment [1], `CN1[C@@H]2CC[C@H]1C[C@H](OC(=O)c1ccccc1)C2` showed a pKi of 6.48. The compound `c1cnc2c(-c3csc(Cc4c[nH]cn4)n3)cccc2c1` had a pKi in [1] of 9.51. Still for that read-out and setting: next, `Cc1[nH]cnc1Cc1nc(-c2ccccc2C(F)(F)F)cs1`: 7.21; `N=C(N)NCCCOC(=O)c1c[nH]c2ccccc12`: 7.57; `COc1ccc2ccccc2c1-c1csc(Cc2[nH]cnc2C)n1`: 6.40. Take `Cc1[nH]cnc1Cc1nc(-c2ccc(Br)cc2)cs1`: the pKi in experiment [1] was 6.57. On to `Cc1nc[nH]c1Cc1nc(-c2ccccc2)cs1`, for which the pKi in experiment [7] is below 6.00; in [8] it was below 6.00; on Mu-type opioid receptor, below 6.00; in experiment [9], below 6.00; in [4], 8.74; in [10], below 6.00. In addition, the pKi (in [11]; on D(2) dopamine receptor; on D(1A) dopamine receptor; in experiment [12]; in experiment [13]; in [14]) was below 6.00 each time. `Cc1[nH]cnc1Cc1nc(-c2ccccc2F)cs1`: the inhibition in experiment [2] turned out to be 66.4%. In experiment [4], this compound had a negative-log Ki (pKi) of 8.71. `Cc1[nH]cnc1Cc1nc(-c2cccc3cccnc23)cs1`: the figures for the inhibition in experiment [2] and in experiment [6] were 43% and 91.9%, respectively. This compound also gave a pKi in experiment [4] of 9.00. Compound `CN1[C@@H]2CC[C@H]1C[C@@H](OC(=O)c1c[nH]c3ccccc13)C2` returned an inhibition in [15] of 77.5%. In turn, `Cc1ccccc1-c1csc(Cc2[nH]cnc2C)n1` showed a pKi in experiment [1] of 8.06. The same measure, in the same setting: next, `COc1c(-c2csc(Cc3[nH]cnc3C)n2)ccc2ccccc12`: 7.02.
